Data published in ChEMBL document CHEMBL1909615, “Design, synthesis and antibacterial activity of fluoroquinolones containing bulky arenesulfonyl fragment: 2D-QSAR and docking study” (2011).
Values after ≈ are worked out from the molar mass of the structure shown.

Key:
Format in all cases: functional
Staphylococcus aureus = assay: Antibacterial activity against Staphylococcus aureus ATCC 29213 after 18 hrs by EUCAST broth dilution method; conditions: for MIC: Staphylococcus aureus, ATCC 29213, 18 h
In short: (§1)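 Broth microdilution in Mueller-Hinton broth per CLSI. Compounds dissolved in DMSO at 5120 µg/mL, diluted tenfold in MHB to 512 µg/mL, then twofold serially across 12 wells down to 0.25 µg/mL. Strains grown in tryptone soy broth; 5 µL inoculum (10^4-10^5 CFU/mL) added per well. Incubated 35 °C, 18 h. MIC read manually as the lowest concentration preventing visible growth.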

Escherichia coli = assay: Antibacterial activity against Escherichia coli ATCC 25922 after 18 hrs by EUCAST broth dilution method; conditions: ATCC 25922, 18 h; in short: as §1
Pseudomonas aeruginosa = assay: Antibacterial activity against Pseudomonas aeruginosa ATCC 27853 after 18 hrs by EUCAST broth dilution method; conditions: for MIC: Pseudomonas aeruginosa, ATCC 27853, 18 h; in short: as §1
Bacillus subtilis = assay: Antibacterial activity against Bacillus subtilis ATCC 10400 after 18 hrs by EUCAST broth dilution method; conditions: for MIC: Bacillus subtilis, ATCC 10400, 18 h

SMILES	log(1/MIC), MIC in mM (Staphylococcus aureus)	MIC (Staphylococcus aureus) [µM]	MIC (Escherichia coli) [µM]	log(1/MIC), MIC in mM (Pseudomonas aeruginosa)	MIC (Pseudomonas aeruginosa) [µM]	log(1/MIC), MIC in mM (Bacillus subtilis)	MIC (Bacillus subtilis) [µM]
CCn1cc(C(=O)O)c(=O)c2cc(F)c(N3CCN(S(=O)(=O)c4ccc5ccccc5c4)CC3)cc21	2.71	1.96 (≈ 0.999 µg/mL)	251 (≈ 128 µg/mL)	0.9	126 (≈ 64.2 µg/mL)	3.01	0.981 (≈ 0.5 µg/mL)
CC(C)c1cc(C(C)C)c(S(=O)(=O)N2CCN(c3cc4c(cc3F)c(=O)c(C(=O)O)cn4C3CC3)CC2)c(C(C)C)c1	0.67	214 (≈ 128 µg/mL)	3.35 (≈ 2 µg/mL)	0.37	≥ 428	0.97	107 (≈ 64 µg/mL)
COc1ccc(S(=O)(=O)N2CCN(c3cc4c(cc3F)c(=O)c(C(=O)O)cn4C3CC3)CC2)cc1OC	3.33	≤ 0.47	≤ 0.47	2.42	3.76 (≈ 2 µg/mL)	3.33	0.47 (≈ 0.25 µg/mL)
O=C(O)c1cn(C2CC2)c2cc(N3CCNCC3)c(F)cc2c1=O [CIPROFLOXACIN]	3.12	≤ 0.758	≤ 0.758	3.12	0.758 (≈ 0.251 µg/mL)	3.12	≤ 0.758
CCn1cc(C(=O)O)c(=O)c2cc(F)c(N3CCN(S(=O)(=O)c4c(C(C)C)cc(C(C)C)cc4C(C)C)CC3)cc21	1.26	55 (≈ 32.2 µg/mL)	55 (≈ 32.2 µg/mL)	0.96	109 (≈ 63.8 µg/mL)	1.26	55 (≈ 32.2 µg/mL)
CCn1cc(C(=O)O)c(=O)c2cc(F)c(N3CCN(S(=O)(=O)c4ccc(Cl)c(Cl)c4)CC3)cc21	3.33	≤ 0.473	≤ 0.473	2.72	1.89 (≈ 0.999 µg/mL)	3.33	≤ 0.473
O=C(O)c1cn(C2CC2)c2cc(N3CCN(S(=O)(=O)c4ccc(Cl)cc4Cl)CC3)c(F)cc2c1=O	3.33	≤ 0.463	≤ 0.463	2.73	1.85 (≈ 1 µg/mL)	3.33	≤ 0.463
CCn1cc(C(=O)O)c(=O)c2cc(F)c(N3CCN(S(=O)(=O)c4c(Cl)cc(Cl)cc4Cl)CC3)cc21	2.75	1.78 (≈ 1 µg/mL)	≥ 455	0.34	≥ 455	3.35	0.444 (≈ 0.25 µg/mL)
CCn1cc(C(=O)O)c(=O)c2cc(F)c(N3CCN(S(=O)(=O)c4ccc(OC)cc4OC)CC3)cc21	3.32	0.481 (≈ 0.25 µg/mL)	≤ 0.481	2.14	3.85 (≈ 2 µg/mL)	3.32	0.481 (≈ 0.25 µg/mL)
CCn1cc(C(=O)O)c(=O)c2cc(F)c(N3CCN(S(=O)(=O)c4ccc(Cl)cc4Cl)CC3)cc21	3.33	≤ 0.473	≤ 0.473	2.86	1.39 (≈ 0.734 µg/mL)	3.33	0.473 (≈ 0.25 µg/mL)
Cc1cc(C)c(S(=O)(=O)N2CCN(c3cc4c(cc3F)c(=O)c(C(=O)O)cn4C3CC3)CC2)c(C)c1	1.21	62 (≈ 31.8 µg/mL)	62 (≈ 31.8 µg/mL)	0.9	125 (≈ 64.2 µg/mL)	1.51	31 (≈ 15.9 µg/mL)
O=C(O)c1cn(C2CC2)c2cc(N3CCN(S(=O)(=O)c4ccc(Cl)c(Cl)c4)CC3)c(F)cc2c1=O	3.33	≤ 0.463	≤ 0.463	2.73	1.85 (≈ 1 µg/mL)	3.33	≤ 0.463
O=C(O)c1cn(C2CC2)c2cc(N3CCN(S(=O)(=O)c4c(Cl)cc(Cl)cc4Cl)CC3)c(F)cc2c1=O	2.76	1.74 (≈ 1 µg/mL)	111 (≈ 63.8 µg/mL)	0.95	111 (≈ 63.8 µg/mL)	3.36	0.435 (≈ 0.25 µg/mL)
CCn1cc(C(=O)O)c(=O)c2cc(F)c(N3CCN(S(=O)(=O)c4ccc(F)cc4F)CC3)cc21	2.09	8.07 (≈ 4 µg/mL)	8.07 (≈ 4 µg/mL)	0.89	129 (≈ 63.9 µg/mL)	2.39	4.04 (≈ 2 µg/mL)
O=C(O)c1cn(C2CC2)c2cc(N3CCN(S(=O)(=O)c4ccc(F)cc4F)CC3)c(F)cc2c1=O	2.41	3.94 (≈ 2 µg/mL)	7.88 (≈ 4 µg/mL)	1.2	63 (≈ 32 µg/mL)	3.31	0.493 (≈ 0.25 µg/mL)
COc1ccc(S(=O)(=O)N2CCN(c3cc4c(cc3F)c(=O)c(C(=O)O)cn4C3CC3)CC2)c(OC)c1	3.33	≤ 0.47	≤ 0.47	3.33	0.47 (≈ 0.25 µg/mL)	3.33	≤ 0.47
O=C(O)c1cn(C2CC2)c2cc(N3CCN(S(=O)(=O)c4ccc5ccccc5c4)CC3)c(F)cc2c1=O	2.72	1.92 (≈ 1 µg/mL)	123 (≈ 64.2 µg/mL)	0.61	245 (≈ 128 µg/mL)	2.72	1.92 (≈ 1 µg/mL)
CCn1cc(C(=O)O)c(=O)c2cc(F)c(N3CCN(S(=O)(=O)c4c(C)c(C)c(C)c(C)c4C)CC3)cc21	0.62	242 (≈ 128 µg/mL)	242 (≈ 128 µg/mL)	0.62	242 (≈ 128 µg/mL)	0.62	242 (≈ 128 µg/mL)
CCn1cc(C(=O)O)c(=O)c2cc(F)c(N3CCN(S(=O)(=O)c4cccc5ccccc45)CC3)cc21	2.71	1.96 (≈ 0.999 µg/mL)	251 (≈ 128 µg/mL)	0.6	251 (≈ 128 µg/mL)	3.01	0.981 (≈ 0.5 µg/mL)
O=C(O)c1cn(C2CC2)c2cc(N3CCN(S(=O)(=O)c4cccc5ccccc45)CC3)c(F)cc2c1=O	2.72	1.92 (≈ 1 µg/mL)	61.3 (≈ 32 µg/mL)	0.91	123 (≈ 64.2 µg/mL)	3.32	0.479 (≈ 0.25 µg/mL)
Cc1c(C)c(C)c(S(=O)(=O)N2CCN(c3cc4c(cc3F)c(=O)c(C(=O)O)cn4C3CC3)CC2)c(C)c1C	0.33	≥ 473	≥ 473	0.33	≥ 473	0.63	236 (≈ 128 µg/mL)
CCn1cc(C(=O)O)c(=O)c2cc(F)c(N3CCN(S(=O)(=O)c4ccc(OC)c(OC)c4)CC3)cc21	3.02	0.962 (≈ 0.5 µg/mL)	≤ 0.481	2.14	3.85 (≈ 2 µg/mL)	3.02	0.962 (≈ 0.5 µg/mL)
CCn1cc(C(=O)O)c(=O)c2cc(F)c(N3CCN(S(=O)(=O)c4c(C)cc(C)cc4C)CC3)cc21	2.09	7.98 (≈ 4 µg/mL)	32 (≈ 16.1 µg/mL)	1.19	64 (≈ 32.1 µg/mL)	2.09	7.98 (≈ 4 µg/mL)
